ChEMBL document CHEMBL2040760, “Synthesis and biological evaluation of novel (-)-Cercosporamide derivatives as potent selective PPARγ modulators” (Eur J Med Chem, 2012)
pEC50: −log10 of the molar value. Activity calls are given as the source filed them. The rule behind the calls is not given here.

What was measured:
Rattus norvegicus [1] = assay: Antidiabetic activity in Zucker diabetic fatty rat assessed as reduction of triglyceride level at 100 mg/kg, po qd for 12 days; format: functional, organism-based; design: dose 100 mg/kg
In short: (§1)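 Female ZDF rats, 5 weeks old on arrival, acclimatised over 1 week on MR-DBT chow with 10% lard. Randomised on Day -1 by BW, PG, insulin and blood indices. Once-daily oral gavage in 0.5% methylcellulose at 0.01–100 mg/kg for 12 days, n = 5. BW recorded daily. Tail-vein plasma taken Day 12 for glucose, TG, FFA and insulin kits. Dunnett vs vehicle.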

[2] = target: T1, Peroxisome proliferator-activated receptor alpha (Homo sapiens) (UniProt Q07869); assay: Modulation of human GAL4-fused PPARalpha LBD expressed in COS7 cells co-expressing pG5luc at 10 uM by luciferase reporter gene based transactivation assay; format: cell-based; settings: COS-7
T1 sequence (whole entry): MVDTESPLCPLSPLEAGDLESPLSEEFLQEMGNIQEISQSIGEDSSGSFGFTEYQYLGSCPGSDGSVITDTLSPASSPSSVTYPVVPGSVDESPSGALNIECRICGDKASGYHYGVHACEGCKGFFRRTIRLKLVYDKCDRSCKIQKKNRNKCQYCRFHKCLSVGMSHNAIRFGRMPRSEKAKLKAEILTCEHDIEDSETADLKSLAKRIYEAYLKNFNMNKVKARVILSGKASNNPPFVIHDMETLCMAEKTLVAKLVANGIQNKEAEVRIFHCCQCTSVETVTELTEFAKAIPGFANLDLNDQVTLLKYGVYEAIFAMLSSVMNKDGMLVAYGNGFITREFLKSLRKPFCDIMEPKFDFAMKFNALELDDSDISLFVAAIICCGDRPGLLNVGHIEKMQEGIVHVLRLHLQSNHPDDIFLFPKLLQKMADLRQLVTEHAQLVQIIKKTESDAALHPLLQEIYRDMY
In short: (§2)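 COS7 cells in DMEM with 10% FBS were transfected with pM-hPPARγ, pM-PPARα or pM-PPARδ (GAL4-LBD) plus pG5luc using Lipofectamine 2000, then reseeded and held about 24 h. Serial dilutions were added, with 0.1% DMSO as control, for about 24 h more. Read-out was luciferase luminescence. Mean ± S.E.M., n = 3.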

Rattus norvegicus [3] = assay: Antidiabetic activity in po dosed Zucker diabetic fatty rat assessed as improvement in plasma lipids profiles administered qd for 12 days; format: functional, organism-based; in short: as §1
[4] = target: T2, Peroxisome proliferator-activated receptor gamma (Homo sapiens) (UniProt P37231); assay: Modulation of human GAL4-fused PPARgamma LBD expressed in COS7 cells co-expressing pG5luc by luciferase reporter gene based transactivation assay relative to control; format: cell-based; settings: COS-7; in short: as §2
T2 sequence (whole entry): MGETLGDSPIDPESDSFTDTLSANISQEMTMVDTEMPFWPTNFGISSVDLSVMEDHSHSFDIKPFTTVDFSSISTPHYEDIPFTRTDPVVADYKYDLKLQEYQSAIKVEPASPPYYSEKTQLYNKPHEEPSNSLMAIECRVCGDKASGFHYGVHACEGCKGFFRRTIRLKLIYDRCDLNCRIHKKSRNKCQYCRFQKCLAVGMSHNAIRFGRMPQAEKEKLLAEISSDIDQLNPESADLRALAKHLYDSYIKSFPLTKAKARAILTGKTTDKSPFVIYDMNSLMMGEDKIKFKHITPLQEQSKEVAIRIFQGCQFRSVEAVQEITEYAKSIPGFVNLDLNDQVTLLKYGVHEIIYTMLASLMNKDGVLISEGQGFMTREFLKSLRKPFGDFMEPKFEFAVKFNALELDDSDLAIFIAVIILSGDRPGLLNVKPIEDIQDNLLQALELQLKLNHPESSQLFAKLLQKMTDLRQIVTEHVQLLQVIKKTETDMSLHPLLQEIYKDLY

[5] = target: T3, Peroxisome proliferator-activated receptor delta (Homo sapiens) (UniProt Q03181); assay: Modulation of human GAL4-fused PPARdelta LBD expressed in COS7 cells co-expressing pG5luc at 10 uM by luciferase reporter gene based transactivation assay; format: cell-based; settings: COS-7; in short: as §2
T3 sequence (whole entry): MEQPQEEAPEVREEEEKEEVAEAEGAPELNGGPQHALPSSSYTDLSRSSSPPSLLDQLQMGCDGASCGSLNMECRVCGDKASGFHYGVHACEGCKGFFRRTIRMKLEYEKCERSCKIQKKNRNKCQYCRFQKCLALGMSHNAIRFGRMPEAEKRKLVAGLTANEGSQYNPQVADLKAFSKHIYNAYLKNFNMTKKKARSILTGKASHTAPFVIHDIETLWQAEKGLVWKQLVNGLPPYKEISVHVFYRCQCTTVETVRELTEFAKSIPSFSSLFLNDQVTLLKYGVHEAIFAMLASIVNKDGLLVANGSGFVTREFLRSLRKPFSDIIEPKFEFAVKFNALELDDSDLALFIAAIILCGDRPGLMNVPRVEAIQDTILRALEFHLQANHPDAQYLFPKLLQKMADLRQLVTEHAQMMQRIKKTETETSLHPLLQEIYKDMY

Rattus norvegicus [6] = assay: Antidiabetic activity in Zucker diabetic fatty rat assessed as reduction of free fatty acids level at >1 mg/kg, po qd for 12 days; format: functional, organism-based; in short: as §1
[7] = target: T2, Peroxisome proliferator-activated receptor gamma (Homo sapiens); assay: Modulation of full-length human pSG5-fused PPARgamma expressed in MG-63 cells co-expressing pGV-P2-PPRE after 24 hrs by luciferase reporter gene based transactivation assay relative to 5-(4-{[6-(4-hydroxy-3,5-dimethylphenoxy)-1-methyl-1H-benzimidazol- 2-yl]methoxy}benzyl)-1,3-thiazolidine-2,4-dione; format: cell-based
In short: (§3)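 MG-63 cells transiently co-transfected (Lipofectamine, 4 h, serum- and antibiotic-free) with pSG5-hPPARγ and pGV-P2-PPRE luciferase reporter, replated at 40,000 cells/well. After 24 h and medium change, exposed to graded compound concentrations for 20 h. Luciferase luminescence read as the output.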

[8] = target: T4, Peroxisome proliferator-activated receptor gamma (Homo sapiens, UniProt P37231); assay: Modulation of full-length human pSG5-fused PPARgamma expressed in MG-63 cells co-expressing pGV-P2-PPRE after 24 hrs by luciferase reporter gene based transactivation assay; format: cell-based; in short: as §3
T4 sequence (P37231 whole entry): T2 sequence (whole entry)

[9] = Solubility of the compound in JP2 at pH 6.8; format: physicochemical; settings: JP2, pH 6.8
In short: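 Solubility was measured in JP2 medium at pH 6.8.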

[10] = Terminal half life in Fischer rat at 10 mg/kg, iv; format: ADME, organism-based; design: dose 10 mg/kg, route intravenous; settings: in vivo, read-out: beta t1/2 (converted)
In short: (§4)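 Male Fischer rats, fasted overnight, received the potassium salt at 10 mg/kg (5 mg/mL, 2 mL/kg). Vehicle was 20% HCO-60 in saline orally or 5% HCO-60 intravenously. Jugular-vein blood was taken and plasma drug measured by LC-MS/MS. Non-compartmental PK analysis; oral n = 4.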

Rattus norvegicus [11] = assay: Toxicity in Zucker diabetic fatty rat assessed as increase in body weight at >1 mg/kg, po qd for 12 days; format: organism-based; settings: in vivo, 288 h; in short: as §1
[12] = Total clearance in Fischer rat at 10 mg/kg, iv; format: ADME, organism-based; design: dose 10 mg/kg, route intravenous; settings: in vivo; in short: as §4
Rattus norvegicus [13] = assay: Toxicity in Wistar-Imamichi rat assessed as increase heart weight at 100 mg/kg, po qd for 14 days; format: organism-based; design: dose 100 mg/kg, route oral; settings: in vivo, 336 h
In short: (§5)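 Female Wistar–Imamichi rats, 7 weeks old on arrival, randomised by BW. Once-daily oral gavage in 0.5% methylcellulose for 14 days, n = 5, BW recorded daily. On Day 14, 0.05% Evans blue was given i.v. (0.1 mL/100 g) and aortic blood drawn at 10 min. Heart weighed. Plasma TCA-deproteinised, sonicated, A620 read, and plasma volume computed from an EB calibration curve.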

Rattus norvegicus [14] = assay: Toxicity in Wistar-Imamichi rat assessed as increase in body weight at 30 to 100 mg/kg, po qd for 14 days; format: organism-based; design: dose 30-100 mg/kg, route oral; settings: in vivo, 336 h; in short: as §5
[15] = Oral bioavailability in Fischer rat at 10 mg/kg; format: ADME, organism-based; settings: in vivo; in short: as §4
Rattus norvegicus [16] = assay: Toxicity in Wistar-Imamichi rat assessed as increase plasma volume at 100 mg/kg, po qd for 14 days; format: organism-based; design: dose 100 mg/kg, route oral; settings: in vivo, 336 h; in short: as §5
Rattus norvegicus [17] = assay: Antidiabetic activity in Zucker diabetic fatty rat assessed as reduction of non-fasting plasma glucose level at >1 mg/kg, po qd for 12 days; format: functional; in short: as §1

| Compound | Emax [7] [%] | pEC50 [8] | also measured |
| --- | --- | --- | --- |
| CCc1cc(F)c2ccccc2c1CNC(=O)c1c(OC)cc(O)c2c1OC1=CC(O)=C(C(C)=O)C(=O)[C@]12C | 38 |  | Activity (Rattus norvegicus [1]): Active; Activity [2]: inactive; Activity (Rattus norvegicus [3]): Dose-dependent effect; Emax [4]: 64%; Activity [5]: inactive; Activity (Rattus norvegicus [6]): Active |
| COc1cc(O)c2c(c1C(=O)NCc1c(C)cc(F)c3ccccc13)OC1=CC(O)=C(C(C)=O)C(=O)[C@]12C | 50 | 8.32 |  |
| COc1cc(O)c2c(c1C(=O)NCc1c(C)cc(Cl)c3ccccc13)OC1=CC(O)=C(C(C)=O)C(=O)[C@]12C | 57 | 7.66 |  |
| CCc1cc(F)c2ccccc2c1CNC(=O)c1c(OC)cc(O)c2c1OC1=CC([O-])=C(C(C)=O)C(=O)[C@]12C.[K+] |  |  | solubility [9]: 910 µg/mL; half-life [10]: 4 h; Activity (Rattus norvegicus [11]): Toxic; clearance [12]: 6.98 mL/min/kg; Activity (Rattus norvegicus [13]): Non-toxic; Activity (Rattus norvegicus [14]): Toxic; bioavailability [15]: 58%; Activity (Rattus norvegicus [16]): Non-toxic; Activity (Rattus norvegicus [17]): <200 mg/dL |
| COc1cc(O)c2c(c1C(=O)NCc1cccc3ccccc13)OC1=CC(O)=C(C(C)=O)C(=O)[C@]12C | 47 | 6.74 |  |
| CCc1ccc2ccccc2c1CNC(=O)c1c(OC)cc(O)c2c1OC1=CC(O)=C(C(C)=O)C(=O)[C@]12C | 39 | 8.43 |  |

The next lines start with results.

| Emax [7] [%] | pEC50 [8] | Compound | also measured |
| --- | --- | --- | --- |
| 26 | 7.25 | COc1cc(O)c2c(c1C(=O)NCc1c(C)ccc3cc(Cl)ccc13)OC1=CC(O)=C(C(C)=O)C(=O)[C@]12C |  |
| 39 | 7.80 | COc1cc(O)c2c(c1C(=O)NCc1c(C)ccc3c(F)cccc13)OC1=CC(O)=C(C(C)=O)C(=O)[C@]12C |  |
| 47 | 7.55 | COc1cc(O)c2c(c1C(=O)NCc1c(C)ccc3ccccc13)OC1=CC(O)=C(C(C)=O)C(=O)[C@]12C |  |
